Results: ChEMBL document CHEMBL1153351, “7-Sulfonamido-3-benzazepines as potent and selective 5-HT2C receptor agonists: hit-to-lead optimization” (Bioorg Med Chem Lett, 2009)

What was measured:
[1] = target: T1, 5-hydroxytryptamine receptor 2C (Homo sapiens) (UniProt P28335); experiment: Agonist activity at human recombinant 5HT2C receptor expressed in CHOK1 cells assessed as calcium mobilization by FLIPR assay relative to serotonin; type: functional, cell-based; settings: CHO-K1
T1 sequence (whole entry): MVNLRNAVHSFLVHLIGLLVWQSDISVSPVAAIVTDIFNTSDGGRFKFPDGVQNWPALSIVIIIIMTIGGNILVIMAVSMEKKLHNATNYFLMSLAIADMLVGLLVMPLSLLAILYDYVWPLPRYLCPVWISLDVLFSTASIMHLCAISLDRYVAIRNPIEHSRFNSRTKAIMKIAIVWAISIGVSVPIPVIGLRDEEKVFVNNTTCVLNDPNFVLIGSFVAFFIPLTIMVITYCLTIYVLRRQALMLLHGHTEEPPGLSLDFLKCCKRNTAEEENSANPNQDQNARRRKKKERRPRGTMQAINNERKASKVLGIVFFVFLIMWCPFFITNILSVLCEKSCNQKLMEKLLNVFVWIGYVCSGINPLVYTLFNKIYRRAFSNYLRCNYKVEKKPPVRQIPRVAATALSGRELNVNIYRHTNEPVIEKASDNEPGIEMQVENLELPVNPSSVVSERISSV
Method in brief: (§1)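 Human 5-HT2C receptor expressed recombinantly in CHO-K1 cells. Agonist response was read as a fluorescence-based calcium mobilization signal on FLIPR, giving EC50 and Emax. Values are geometric means of 2–4 experiments.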

[2] = target: T2, 5-hydroxytryptamine receptor 2B (Homo sapiens, UniProt P41595); experiment: Agonist activity at human recombinant 5HT2B receptor by cell-based system; type: functional
T2 sequence (P41595 whole entry): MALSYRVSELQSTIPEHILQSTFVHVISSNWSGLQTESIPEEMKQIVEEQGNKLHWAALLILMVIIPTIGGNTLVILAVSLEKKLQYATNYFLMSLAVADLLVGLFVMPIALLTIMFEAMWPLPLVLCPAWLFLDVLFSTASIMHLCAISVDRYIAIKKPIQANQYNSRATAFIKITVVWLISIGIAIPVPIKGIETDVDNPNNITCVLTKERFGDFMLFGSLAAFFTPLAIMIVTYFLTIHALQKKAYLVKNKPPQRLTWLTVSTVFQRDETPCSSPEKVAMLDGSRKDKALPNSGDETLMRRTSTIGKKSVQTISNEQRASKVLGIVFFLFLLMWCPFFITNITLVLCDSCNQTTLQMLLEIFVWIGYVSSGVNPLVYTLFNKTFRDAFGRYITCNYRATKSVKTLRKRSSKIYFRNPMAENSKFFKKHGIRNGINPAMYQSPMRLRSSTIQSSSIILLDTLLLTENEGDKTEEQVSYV
Method in brief: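 Agonist activity read in a recombinant cell-based system expressing the human 5-HT2B receptor, giving EC50 and Emax. Values are geometric means of 2–4 experiments.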

[3] = target: T3, 5-hydroxytryptamine receptor 2C (Homo sapiens, UniProt P28335); experiment: Agonist activity at human recombinant 5HT2C receptor expressed in CHOK1 cells assessed as calcium mobilization by FLIPR assay; type: functional, cell-based, CHO-K1; method in brief: as §1
T3 sequence (P28335 whole entry): T1 sequence (whole entry)

Liver microsomes = experiment: Metabolic stability in human liver microsomes assessed as intrinsic clearance; type: ADME, Microsome
Method in brief: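 High-throughput incubation with human liver microsomes. Metabolic stability expressed as intrinsic clearance (μL/min/mg).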

[4] = Distribution coefficient, log D at pH 7.4; type: physicochemical; settings: octanol/water
[5] = target: Voltage-gated inwardly rectifying potassium channel KCNH2 (Homo sapiens, UniProt Q12809); experiment: Binding affinity to human ERG
Voltage-gated inwardly rectifying potassium channel KCNH2, sequence (Q12809 whole entry): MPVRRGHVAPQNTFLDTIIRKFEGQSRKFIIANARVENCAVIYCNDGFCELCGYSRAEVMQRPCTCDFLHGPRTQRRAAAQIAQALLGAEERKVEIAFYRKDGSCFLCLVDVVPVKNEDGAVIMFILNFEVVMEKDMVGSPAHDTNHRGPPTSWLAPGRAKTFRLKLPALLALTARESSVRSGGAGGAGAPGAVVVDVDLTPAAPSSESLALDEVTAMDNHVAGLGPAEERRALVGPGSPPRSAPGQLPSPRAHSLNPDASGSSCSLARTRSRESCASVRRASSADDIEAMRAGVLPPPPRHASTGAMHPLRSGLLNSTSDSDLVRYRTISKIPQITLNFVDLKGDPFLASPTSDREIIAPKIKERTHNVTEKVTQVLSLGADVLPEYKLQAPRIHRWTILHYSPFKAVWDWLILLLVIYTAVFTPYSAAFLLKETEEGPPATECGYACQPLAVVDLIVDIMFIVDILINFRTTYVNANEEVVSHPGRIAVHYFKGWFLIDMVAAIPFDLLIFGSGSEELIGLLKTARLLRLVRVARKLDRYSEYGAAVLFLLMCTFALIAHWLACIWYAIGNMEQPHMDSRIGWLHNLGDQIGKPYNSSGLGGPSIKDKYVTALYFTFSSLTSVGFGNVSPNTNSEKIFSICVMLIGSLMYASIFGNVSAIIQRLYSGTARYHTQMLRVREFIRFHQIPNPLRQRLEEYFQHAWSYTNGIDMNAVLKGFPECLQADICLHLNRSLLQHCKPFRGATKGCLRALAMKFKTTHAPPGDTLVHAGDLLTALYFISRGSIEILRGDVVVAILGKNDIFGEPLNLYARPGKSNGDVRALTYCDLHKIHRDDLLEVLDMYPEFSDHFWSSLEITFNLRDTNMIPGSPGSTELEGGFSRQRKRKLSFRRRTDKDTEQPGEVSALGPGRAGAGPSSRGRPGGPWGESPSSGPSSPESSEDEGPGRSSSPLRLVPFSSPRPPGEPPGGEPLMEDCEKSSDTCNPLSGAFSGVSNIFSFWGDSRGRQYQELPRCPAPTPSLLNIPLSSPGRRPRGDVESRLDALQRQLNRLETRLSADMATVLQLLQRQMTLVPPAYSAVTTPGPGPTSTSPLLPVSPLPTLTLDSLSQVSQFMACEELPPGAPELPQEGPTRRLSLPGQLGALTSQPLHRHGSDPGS

[6] = target: T3, 5-hydroxytryptamine receptor 2C; experiment: Displacement of [3H]mesulergine form human recombinant 5HT2C receptor expressed in mouse Swiss 3T3 cells by scintillation proximity assay; type: cell-based
Method in brief: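 Inhibition of [3H]-mesulergine binding to human 5-HT2C receptor, read by scintillation proximity assay. Used membrane preparations from recombinant Swiss 3T3 cells.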

[7] = target: T1, 5-hydroxytryptamine receptor 2C (Homo sapiens); experiment: Agonist activity at human recombinant 5HT2C receptor expressed in CHOK1 cells assessed as calcium mobilization at 10 uM by FLIPR assay relative to serotonin; type: functional, cell-based; settings: CHO-K1
Method in brief: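 Fluorescent calcium mobilization read by FLIPR in recombinant CHO-K1 cells expressing human 5-HT2C receptor. Value is % activation at 10 μM, geometric mean of 2–4 experiments.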

[8] = Apparent permeability from basolateral to apical side of MDCK cells expressing mdr1; type: ADME, cell-based, Canis lupus familiaris; settings: dog
Method in brief: (§2)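 Transit across MDCK-mdr1 monolayers, measured in both apical-to-basolateral and basolateral-to-apical directions. Reported as Papp (10^-6 cm/s), used to judge membrane permeability and P-gp efflux.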

[9] = target: T2, 5-hydroxytryptamine receptor 2B; experiment: Agonist activity at human recombinant 5HT2B receptor at 10 uM by cell-based system; type: functional
Method in brief: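 Agonist response measured in a recombinant cell-based system expressing human 5-HT2B. Values are % activation at 10 μM, geometric means of 2–4 experiments.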

[10] = Apparent permeability from apical to basolateral side of MDCK cells expressing mdr1; type: ADME, cell-based, Canis lupus familiaris; settings: dog; method in brief: as §2

clearance (Liver microsomes) [µL/min/mg] | logD [4] | Emax [7] [%] | Activity [9] [%] | SMILES | Emax [1] [%] | EC50 [2] [nM] | EC50 [3] [nM] | Ki [5] [nM] | Ki [6] [nM] | Emax [2] [%] | Papp B→A [8] [×10⁻⁶ cm/s] | Papp A→B [10] [×10⁻⁶ cm/s]
 |  |  |  | O=S(=O)(c1ccc2c(c1)CCNCC2)N1CCC(Oc2ccccc2)CC1 | 59 | > 9940 | 508 |  |  |  |  | 
< 8 | 1.6 |  |  | O=S(=O)(c1ccc2c(c1)CCNCC2)N1CC(Oc2ccc(Cl)cc2)C1 | 66 | > 9940 | 28 | 2090 |  |  |  | 
 |  |  |  | O=S(=O)(Nc1ccccc1Cl)c1ccc2c(c1)CCNCC2 | 38 | 478 | 857 |  | 156 | 16 |  | 
 |  |  |  | O=S(=O)(c1ccc2c(c1)CCNCC2)N1CCCCC1 | 66 | 34 | 84 |  | 9 | 89 |  | 
 |  | 10 |  | CN(c1ccc2c(c1)CCNCC2)S(=O)(=O)c1ccccc1F |  |  |  |  |  |  |  | 
 | 1 |  | < 10 | CN(CC1COc2ccccc21)S(=O)(=O)c1ccc2c(c1)CCNCC2 (stereo unspecified) | 74 | > 9940 | 41 | 2990 | 58 |  | 34 | 18
 |  |  |  | O=S(=O)(c1ccc2c(c1)CCNCC2)N1CCCC1 | 86 | 357 | 50 |  | 51 | 68 |  | 
 |  |  |  | COc1cc(S(=O)(=O)N(C)Cc2ccccc2)c(OC)c2c1CCNCC2 | 50 | > 9940 | 170 |  |  |  |  | 
34 | 1.3 |  |  | O=S(=O)(c1ccc2c(c1)CCNCC2)N1CC[C@H](Oc2ccccc2Cl)C1 | 47 | > 9940 | 31 |  |  |  |  | 
 |  | < 10 |  | COc1c(S(=O)(=O)N(C)Cc2ccccc2)ccc2c1CCNCC2 |  |  |  |  |  |  |  | 
 |  |  |  | O=S(=O)(Nc1ccccc1)c1ccc2c(c1)CCNCC2 | 38 | 69 | 697 |  | 382 | 50 |  | 
 |  |  |  | COc1cc(S(=O)(=O)N2CCC(Oc3ccccc3Cl)CC2)c(OC)c2c1CCNCC2 | 57 |  | 365 |  |  |  |  | 
 |  |  |  | O=S(=O)(Nc1ccccc1F)c1ccc2c(c1)CCNCC2 | 47 | 75 | 197 |  | 133 | 41 |  | 
 |  |  |  | CN(C)S(=O)(=O)c1ccc2c(c1)CCNCC2 | 74 | 125 | 47 |  | 87 | 57 |  | 
 | 1.1 |  |  | O=S(=O)(c1ccc2c(c1)CCNCC2)N1CC(Oc2ccccc2Cl)C1 | 76 | > 9940 | 31 | 3410 |  |  |  | 

SMILES | clearance (Liver microsomes) [µL/min/mg] | logD [4] | Emax [7] [%] | Activity [9] [%] | Emax [1] [%] | EC50 [2] [nM] | EC50 [3] [nM] | Ki [5] [nM] | Ki [6] [nM] | Emax [2] [%] | Papp B→A [8] [×10⁻⁶ cm/s] | Papp A→B [10] [×10⁻⁶ cm/s]
O=S(=O)(c1ccccc1)c1ccc2c(c1)CCNCC2 | < 8 | 0.5 |  |  | 71 | 18 | 9 | > 7200 | 6 | 61 | 25 | 21
O=S(=O)(Nc1ccc2c(c1)CCNCC2)c1ccccc1F |  |  | 18 |  |  |  |  |  |  |  |  | 
